Test results taken from ChEMBL document CHEMBL1158608, “Hit-to-lead optimization of disubstituted oxadiazoles and tetrazoles as mGluR5 NAMs” (Bioorg Med Chem Lett, 2010).

Assays:
[1] = target: T1, Metabotropic glutamate receptor 5 (Rattus norvegicus, UniProt P31424); assay: Allosteric modulation of mGluR5 in E17 rat neuronal cultures assessed as inhibition of (S)-3,5-dihydroxyphenylglycine-induced calcium level; format: functional
How it was run: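 Primary neocortical cultures from E17 rat embryos, grown at least 5 days, then loaded with the Ca2+ dye fluo-4/AM. Baseline and agonist-evoked fluorescence signals were recorded on a plate reader fluorometer.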

[2] = target: T1, Metabotropic glutamate receptor 5; assay: Displacement of [3H]-M-MPEP from mGluR5 in rat cerebrocortical membranes; format: cell membranes, Membrane
How it was run: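 Displacement run in duplicate or triplicate, with curves of at least six concentrations. IC50 was converted to Ki by Cheng-Prusoff, using Kd from a Scatchard plot.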

[3] = target: Metabotropic glutamate receptor 5 (Homo sapiens, UniProt P41594); assay: Binding affinity to human mGluR5
How it was run: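 Run in duplicate or triplicate, with concentration-displacement curves of at least six concentrations giving IC50. Ki derived by Cheng-Prusoff, using the radioligand Kd determined from a Scatchard plot.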

T1 sequence (P31424 whole entry): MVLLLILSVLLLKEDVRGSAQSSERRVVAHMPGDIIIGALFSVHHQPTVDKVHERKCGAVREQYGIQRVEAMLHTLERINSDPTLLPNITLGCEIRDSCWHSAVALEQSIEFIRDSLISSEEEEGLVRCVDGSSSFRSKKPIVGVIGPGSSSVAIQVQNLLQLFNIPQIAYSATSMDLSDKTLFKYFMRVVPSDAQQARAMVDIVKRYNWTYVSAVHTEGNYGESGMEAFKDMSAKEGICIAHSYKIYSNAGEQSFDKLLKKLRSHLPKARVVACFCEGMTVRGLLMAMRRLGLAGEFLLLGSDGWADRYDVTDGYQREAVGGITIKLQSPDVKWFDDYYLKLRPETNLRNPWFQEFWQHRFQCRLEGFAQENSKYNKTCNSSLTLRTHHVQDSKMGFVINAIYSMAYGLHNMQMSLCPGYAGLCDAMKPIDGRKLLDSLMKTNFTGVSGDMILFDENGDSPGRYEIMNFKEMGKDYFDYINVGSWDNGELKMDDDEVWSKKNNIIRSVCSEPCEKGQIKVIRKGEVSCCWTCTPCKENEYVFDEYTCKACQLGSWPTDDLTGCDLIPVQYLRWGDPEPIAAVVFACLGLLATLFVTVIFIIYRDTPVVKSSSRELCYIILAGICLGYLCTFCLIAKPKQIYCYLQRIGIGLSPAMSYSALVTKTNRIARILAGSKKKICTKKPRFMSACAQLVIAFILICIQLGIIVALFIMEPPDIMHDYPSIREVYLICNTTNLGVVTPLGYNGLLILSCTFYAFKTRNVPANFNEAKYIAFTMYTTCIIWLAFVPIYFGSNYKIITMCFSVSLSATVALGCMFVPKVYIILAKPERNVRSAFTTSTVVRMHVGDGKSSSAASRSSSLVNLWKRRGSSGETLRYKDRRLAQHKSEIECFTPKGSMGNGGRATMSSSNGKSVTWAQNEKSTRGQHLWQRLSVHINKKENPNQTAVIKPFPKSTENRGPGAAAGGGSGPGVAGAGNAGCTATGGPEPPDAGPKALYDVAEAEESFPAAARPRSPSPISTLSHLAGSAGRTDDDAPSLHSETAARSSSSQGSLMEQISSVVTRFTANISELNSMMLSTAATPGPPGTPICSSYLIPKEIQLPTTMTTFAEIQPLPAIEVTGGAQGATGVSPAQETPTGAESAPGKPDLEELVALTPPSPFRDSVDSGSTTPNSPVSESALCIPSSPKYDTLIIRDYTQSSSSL
Metabotropic glutamate receptor 5 (Homo sapiens, UniProt P41594), sequence (P41594 whole entry): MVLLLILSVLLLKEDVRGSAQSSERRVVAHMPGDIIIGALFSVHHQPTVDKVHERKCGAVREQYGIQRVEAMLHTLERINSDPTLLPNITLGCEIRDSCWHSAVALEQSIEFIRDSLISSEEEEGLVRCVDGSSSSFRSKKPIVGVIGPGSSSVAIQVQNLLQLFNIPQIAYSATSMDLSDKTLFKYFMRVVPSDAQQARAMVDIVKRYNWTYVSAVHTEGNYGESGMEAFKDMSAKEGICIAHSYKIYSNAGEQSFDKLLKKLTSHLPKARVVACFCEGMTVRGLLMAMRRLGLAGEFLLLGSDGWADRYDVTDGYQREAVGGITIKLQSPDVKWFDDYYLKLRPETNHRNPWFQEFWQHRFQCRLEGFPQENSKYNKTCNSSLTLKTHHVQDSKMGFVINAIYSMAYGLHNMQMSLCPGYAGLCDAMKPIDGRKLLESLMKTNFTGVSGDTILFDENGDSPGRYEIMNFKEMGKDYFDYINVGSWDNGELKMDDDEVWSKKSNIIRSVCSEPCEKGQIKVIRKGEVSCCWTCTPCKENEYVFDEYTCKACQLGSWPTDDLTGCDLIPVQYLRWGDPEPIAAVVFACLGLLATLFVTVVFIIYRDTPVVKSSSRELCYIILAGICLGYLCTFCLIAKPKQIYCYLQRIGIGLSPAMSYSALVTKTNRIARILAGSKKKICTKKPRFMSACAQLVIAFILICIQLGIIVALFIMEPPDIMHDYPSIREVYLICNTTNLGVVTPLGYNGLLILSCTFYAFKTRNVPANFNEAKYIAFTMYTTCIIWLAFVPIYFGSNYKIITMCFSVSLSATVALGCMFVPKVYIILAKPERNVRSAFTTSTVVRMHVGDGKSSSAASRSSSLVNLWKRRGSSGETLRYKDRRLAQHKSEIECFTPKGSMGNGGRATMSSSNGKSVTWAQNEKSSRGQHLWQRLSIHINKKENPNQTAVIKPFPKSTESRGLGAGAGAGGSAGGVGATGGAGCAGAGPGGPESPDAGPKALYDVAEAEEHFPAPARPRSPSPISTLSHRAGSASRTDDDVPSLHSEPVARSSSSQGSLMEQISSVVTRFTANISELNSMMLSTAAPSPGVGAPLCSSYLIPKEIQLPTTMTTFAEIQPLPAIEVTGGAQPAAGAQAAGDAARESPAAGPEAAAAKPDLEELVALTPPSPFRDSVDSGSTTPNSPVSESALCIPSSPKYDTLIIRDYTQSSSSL

Cc1cccc(-c2noc(C3CCCCN3C(=O)C3CCC3)n2)c1 (racemic)
IC50 [1]: 490 nM
Ki [2]: 126 nM

CC(C)C(=O)N1CCCCC1c1nnn(-c2cccc(Cl)c2)n1 (racemic)
Ki [2]: 138 nM

O=C(c1cccs1)N1CCCC1c1nc(-c2cccc(Cl)c2)no1 (racemic)
IC50 [1]: 30200 nM
Ki [2]: 195 nM

O=C(c1ccco1)N1CCCCC1c1nnn(-c2cccc(Cl)c2)n1 (racemic)
Ki [2]: 126 nM

Cc1cccc(-n2nnc(C3CCCCN3C(=O)C3CCC3)n2)c1 (racemic)
IC50 [1]: 224 nM
Ki [2]: 72.4 nM

Cc1ccc(C(=O)N2CCCC2c2nc(-c3cccc(Cl)c3)no2)s1 (racemic)
IC50 [1]: 6610 nM
Ki [2]: 123 nM

O=C(C1CCC1)N1CCCC[C@H]1c1nnn(-c2cccc(Cl)c2)n1
Ki [2]: 741 nM

N#Cc1cccc(-n2nnc(C3CCCCN3C(=O)C3CCC3)n2)c1 (racemic)
Ki [2]: 229 nM

O=C(C1CCC1)N1CCCC[C@@H]1c1nnn(-c2cccc(Cl)c2)n1
Ki [2]: 57.5 nM

CN1CC(=O)N=C1NC(=O)Nc1cccc(Cl)c1 [FENOBAM ANHYDROUS]
Ki [3]: 6.76 nM

Cc1ccc(C(=O)N2CSCC2c2nc(-c3cccc(Cl)c3)no2)s1 (racemic)
IC50 [1]: 759 nM
Ki [2]: 83.2 nM

Cc1ccc(C(=O)N2CCCC2c2nnn(-c3cccc(Cl)c3)n2)s1 (racemic)
IC50 [1]: 251 nM
Ki [2]: 89.1 nM

Cc1cccc(-n2nnc(C3CCCCN3C(=O)C3CCCC3)n2)c1 (racemic)
Ki [2]: 102 nM

N#Cc1cccc(-c2noc(C3CCCCN3C(=O)c3cccs3)n2)c1 (racemic)
IC50 [1]: 1740 nM
Ki [2]: 200 nM

COCC(=O)N1CCCC1c1nc(-c2cccc(C)c2)no1 (racemic)
IC50 [1]: 30200 nM
Ki [2]: 186 nM

O=C(c1cccs1)N1CCCC(c2nnn(-c3cccc(Cl)c3)n2)C1 (racemic)
Ki [2]: 316 nM

COc1cccc(-c2noc(C3CCCCN3C(=O)C3CCC3)n2)c1 (racemic)
IC50 [1]: 501 nM
Ki [2]: 182 nM

O=C(C1CCC1)N1CCCCC1c1nnn(-c2cccc(Cl)c2)n1 (racemic)
IC50 [1]: 339 nM
Ki [2]: 77.6 nM

Cc1ccc(C(=O)N2CCCC2c2nnn(-c3cccc(Cl)c3)n2)o1 (racemic)
Ki [2]: 105 nM

O=C(c1ccco1)N1CSCC1c1nc(-c2cccc(Cl)c2)no1 (racemic)
IC50 [1]: 1050 nM
Ki [2]: 195 nM

Cc1cccc(-c2noc(C3CCCN3C(=O)c3ccc(C)s3)n2)c1 (racemic)
IC50 [1]: 1000 nM
Ki [2]: 145 nM

O=C(c1ccc(Br)o1)N1CCCCC1c1nnn(-c2cccc(F)c2)n1 (racemic)
Ki [2]: 457 nM

O=C(C1CCCC1)N1CCCCC1c1nnn(-c2cccc(Cl)c2)n1 (racemic)
IC50 [1]: 295 nM
Ki [2]: 87.1 nM
